# Calb FLC – C. albicans growth modulation with fluconazole; C. albicans CaCi-2 (fluconazole-resistant clinical isolate) + fluconazole, Alamar Blue growth, 48 h; hit rate 0.57% among 300,000; AID 1979; growth inhibition, % (test concentration not listed);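 active = growth inhibition above about 58% in most replicates, limit read from the data, passing the limit was not always enough; inconclusive = exactly half the replicates above a set limit; inactive = most replicates below a set limit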;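 note: all wells also contain fluconazole at 8 µg/ml as a sub-toxic cotreatment; 0% = median of DMSO wells and 100% = median of geldanamycin control wells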
# CSC inhib – blocks cancer stem cells; inhibition, % at 7.5 µM; hit rate 1.1% among 300,000; AID 2717; cancer stem cell-like cells viability, luminescence; in the data active = inhibition above about 75%; inconclusive = no clear call, values can overlap the other calls; tested in HMLE shEcad cells
# T cruzi inh – T. cruzi replication inhibition | T. cruzi beta-gal in NIH3T3, luminescence, 90 h | inhibition, % (test concentration not listed) | hit rate 1.4% among 300,000 | AID 1885;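 active = mean inhibition across valid replicates above about 55%, limit read from the data; inconclusive = mean below that limit but half or more replicates reach it; inactive = mean below it, under half of replicates reach it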;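 note: signal also drops with host cell toxicity which is not excluded here; 0% = plate median of DMSO wells and 100% = zero luminescence signal; higher percent means less beta-gal luminescence so fewer parasites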
#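 Incubation – ≥90 h infection period, 3 h prior cell attachment · System – NIH/3T3 fibroblasts plus reporter T. cruzi · Doses – compound pinned at 50 nL/well, DMSO · Read-out basis – percent inhibition of parasite-derived β-gal signal · Signal – luminescent β-galactosidase signal after 60 min lysis · Also added – 5000 T. cruzi trypomastigotes/well · Medium – Low-serum DMEM with 2% FBS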
# Beta apoptosis – beta cell apoptosis inhibition | AID 435005 | INS-1E cytokine-induced death, ATP luminescence, 48 h; percent of positive-control rescue, neutral wells zero | hit rate 0.8% among 300,000 | protection from apoptosis, % (concentration not given with the values);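 active = Every replicate reaches about 75%, or at least half do and their mean reaches it too, limit read from the data; inconclusive = At least half of replicates reach the limit but their mean does not; inactive = Under half of replicates reach the limit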;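 note: 0% = cytokine-treated negative control wells and 100% = positive control rescue; higher means more ATP so stronger rescue from cytokine killing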
# SKKanGAS inh – inhibitors of SKKanGAS S. pyogenes growth in kanamycin (SK-promoter or general growth effect); BacTiter-Glo, 6 h; inhibition, % at 7.5 µM; hit rate 1.3% among 300,000; AID 1662;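 active = mean replicate score, as percent of positive control median, at least 50; inconclusive = mean below 50 but one replicate at or above 50; inactive = mean and every replicate below 50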;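 note: strain carries kanamycin resistance gene driven by streptokinase promoter and grows in 40 µg/ml kanamycin; loss of luminescence reflects streptokinase promoter inhibition or plain growth inhibition; 0% = median of DMSO wells and 100% = positive control at its reference dose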
# Mdm2 MdmX PPI – disrupts the human Mdm2-MdmX interaction | SaOS-2 split-luciferase Mdm2/MdmX complementation, luminescence | hit rate 3% among 330,000 | AID 485346 | inhibition, % at 8 µM | O15151+Q00987;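 active = inhibition of at least 50% at 8 µM in the primary screen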
# Target sequence (O15151 whole entry, looked up): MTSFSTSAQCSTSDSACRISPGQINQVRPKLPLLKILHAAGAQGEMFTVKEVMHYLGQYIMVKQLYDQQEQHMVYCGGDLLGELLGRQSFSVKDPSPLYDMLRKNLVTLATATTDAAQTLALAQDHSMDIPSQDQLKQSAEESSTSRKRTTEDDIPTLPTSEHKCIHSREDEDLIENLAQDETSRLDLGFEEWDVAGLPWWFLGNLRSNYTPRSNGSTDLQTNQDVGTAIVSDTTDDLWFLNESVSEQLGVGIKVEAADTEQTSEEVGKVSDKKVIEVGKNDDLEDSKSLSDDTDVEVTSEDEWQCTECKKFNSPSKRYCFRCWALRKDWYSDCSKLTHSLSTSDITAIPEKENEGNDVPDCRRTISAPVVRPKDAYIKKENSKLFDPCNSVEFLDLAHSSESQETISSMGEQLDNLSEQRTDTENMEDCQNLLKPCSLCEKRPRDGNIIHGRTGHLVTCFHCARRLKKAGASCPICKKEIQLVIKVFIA
# Target sequence (Q00987 whole entry, looked up): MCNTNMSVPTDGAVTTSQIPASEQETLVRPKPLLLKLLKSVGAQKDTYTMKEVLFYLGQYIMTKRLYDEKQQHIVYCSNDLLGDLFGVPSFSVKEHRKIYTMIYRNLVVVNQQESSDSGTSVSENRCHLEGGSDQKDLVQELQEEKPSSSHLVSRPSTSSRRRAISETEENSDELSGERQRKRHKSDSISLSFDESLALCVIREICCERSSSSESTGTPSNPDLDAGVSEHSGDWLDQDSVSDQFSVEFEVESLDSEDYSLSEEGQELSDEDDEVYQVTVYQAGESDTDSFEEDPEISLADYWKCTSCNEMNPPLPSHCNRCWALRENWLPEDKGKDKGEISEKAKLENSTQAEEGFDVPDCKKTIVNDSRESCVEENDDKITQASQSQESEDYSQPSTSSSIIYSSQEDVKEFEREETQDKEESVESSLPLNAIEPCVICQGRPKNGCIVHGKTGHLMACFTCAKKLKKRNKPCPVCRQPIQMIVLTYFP
# The depositor's hits bear a star; ? = inconclusive; / = no result shown. A selection: hits, their analogues and other compounds. The true share with any hit is near 5.7%.
SMILES,Calb FLC,CSC inhib,T cruzi inh,Beta apoptosis,SKKanGAS inh,Mdm2 MdmX PPI
COC(=O)c1cc(Cl)c(NC(=O)/C=C/c2ccc(OC)c(OC)c2)cc1OC,8.7,2.6,/,-0.1,29.1,18.6
c1ccc(Nc2cccc3ccccc23)cc1,/,/,/,/,/,23.4
CN(CCc1ccccn1)Cc1ccc(Cl)c(Cl)c1,-3.5,-3.8,61.6*,2.4,-10.8,5.5
CCn1c(Sc2nc(C)nc3scc(-c4cccs4)c23)n[nH]c1=O,95.3*,18.5,-14.1,-6.5,2.4,13.9
Cc1ccc2nc(C)c(CN3CCN(c4ccc([N+](=O)[O-])cc4Cl)CC3)n2c1,?,2.4,41.5,104.2*,7.2,23.8
Cc1ccc(NS(=O)(=O)c2ccc3c(c2)CC(=O)N3)cc1F,/,/,/,4.2,/,23.4
CC(C)CN(C(=O)c1cc([N+](=O)[O-])cc([N+](=O)[O-])c1)C1CCS(=O)(=O)C1 (stereo unspecified),-1.6,-2.2,56.7*,-4.9,2.8,4.9
O=C(N/N=C/c1cc(Cl)ccc1O)c1ccc(Br)cc1,/,99.5*,/,112.4*,/,/
Clc1cccc(-c2ccc(CNCc3ccccn3)o2)c1,3.5,1.7,-2.9,-0.8,15.1,4.2
COC(CNC(=O)c1ccc2c3c(onc13)-c1ccccc1C2=O)OC,-3.4,83.9*,0.1,58.3,18.1,-84.4
CCn1cc(C(=O)NCCCN2CCC(C)CC2)c(=O)c2cc(S(=O)(=O)N3CCOCC3)ccc21,2.3,-10.2,5.4,-3.8,4.5,4.8
CCN(C(=O)c1cc(S(=O)(=O)N2CCCCC2)c[nH]1)c1ccc(OC)cc1,-1.9,-3.8,-1.1,-3.7,-4.6,33.5
Cc1cc(O)c(-c2cc(O)c(C)cc2O)cc1O,15.6,43.8,55.4*,/,5.9,-7.5
Cc1ccc(CN(C)C2CCN(C)CC2)cc1,-1.2,6.5,6.8,-2.8,-1.9,-20.7
N/C(=N\NC(=O)c1cccs1)c1cc2ccccc2oc1=O,15.3,-9.8,-31.9,-0.6,1.8,3.0
CCOc1ccc(S(=O)(=O)NCCC(=O)NCCc2ccc(C(C)C)cc2)cc1,7.6,-7.3,4.6,-1.1,-5.0,13.5
O=C(CCS(=O)(=O)c1ccccc1)Nc1ncc([N+](=O)[O-])s1,99.1*,17.4,-24.0,-24.4,-3.8,35.9
NS(=O)(=O)c1cccc(NC(=O)CSc2nnc(C3CC3)n2-c2ccccc2)c1,/,-10.8,/,-4.0,/,-4.9
COc1cc(CNC(C)c2ccccc2)cc(Br)c1OCc1ccccc1 (stereo unspecified),10.3,111.7*,51.1,18.0,7.7,28.3
CC(NC(=O)c1cc(COc2ccc3ncccc3c2)on1)c1ccc(F)cc1 (stereo unspecified),12.2,55.6,18.4,105.0*,2.5,13.5
COc1cnc(-c2ccccn2)nc1Sc1ccc(Cl)cc1,-3.4,-2.1,19.4,12.4,?,20.5
COc1ccc(NC(=O)C2CCN(S(=O)(=O)c3cccs3)CC2)cc1OC,/,3.4,/,0.0,/,-6.7
COc1ccccc1N(CC(O)Cn1c2ccccc2c2ccccc21)S(=O)(=O)c1ccccc1 (stereo unspecified),2.1,10.7,62.5*,6.4,?,8.0
CCc1ccc(S(=O)(=O)/N=C2\C=C(Nc3cccc(C(=O)O)c3)C(=O)c3ccccc32)cc1,46.6,/,-1.7,51.8,105.9*,30.9
N=c1c(S(=O)(=O)c2ccc(Cl)cc2)cc2c(=O)n3ccccc3nc2n1CCN1CCOCC1,-1.4,-1.3,2.8,-2.7,-0.1,16.3
SMILES,Calb FLC,CSC inhib,T cruzi inh,Beta apoptosis,SKKanGAS inh,Mdm2 MdmX PPI
CCN(Cc1ccccc1)S(=O)(=O)c1ccc(C(=O)Nc2nnc(C3CC3)o2)cc1,0.3,34.0,48.8,6.6,97.6*,46.9
C/C(=N\Nc1ccc(Cl)cc1)c1c(O)cc(C)oc1=O,124.7*,52.9,18.6,-4.9,6.0,-13.7
CC(C)C(=O)Nc1nc2ccc(S(C)(=O)=O)cc2s1,-1.2,-1.9,21.6,1.2,-10.3,47.9
CCCCOc1cccc(C2C(C(=O)c3ccc(C)o3)=C(O)C(=O)N2Cc2ccco2)c1 (stereo unspecified),78.9*,-14.7,/,-0.5,/,-4.2
CC(C)(C)c1ccc(C(=O)NC(=S)NNC(=O)c2cccs2)cc1,2.2,37.7,55.7*,1.2,103.7*,/
CC1=C(n2nnc([N+](=O)[O-])n2)C(c2cccnc2)C(C#N)=C(N)O1 (stereo unspecified),33.5,-1.5,56.6*,/,12.0,4.4
O=C(NCc1cccc(Cl)c1)C1CCC(=O)N(CCCN2CCCC2=O)C1 (stereo unspecified),-1.6,6.6,4.9,-8.8,-0.7,-10.1
C[C@@]12C(=O)N(c3ccccc3)C(=O)N1[C@@H]1c3ccccc3OC[C@@H]1[C@H]2c1ccccc1,/,-9.4,/,8.9,/,28.9
O=[N+]([O-])c1cc(Br)c2nsnc2c1N1CCOCC1,25.2,/,-11.3,/,0.9,21.4
CCN1CCN(c2ccc(S(=O)(=O)N3CCOCC3)cc2NC(=O)CCC(C)C)CC1,-4.5,-12.0,55.8*,-8.6,-12.6,9.8

# Screening results deposited in PubChem by several laboratories.
